These results are taken from ChEMBL document CHEMBL1157664, “Aminopyridinecarboxamide-based inhibitors: Structure-activity relationship” (Bioorg Med Chem, 2010).

In experiment [1] the target is T1, Serine/threonine-protein kinase TBK1 (Homo sapiens) (UniProt Q9UHD2).
T1 sequence (whole entry): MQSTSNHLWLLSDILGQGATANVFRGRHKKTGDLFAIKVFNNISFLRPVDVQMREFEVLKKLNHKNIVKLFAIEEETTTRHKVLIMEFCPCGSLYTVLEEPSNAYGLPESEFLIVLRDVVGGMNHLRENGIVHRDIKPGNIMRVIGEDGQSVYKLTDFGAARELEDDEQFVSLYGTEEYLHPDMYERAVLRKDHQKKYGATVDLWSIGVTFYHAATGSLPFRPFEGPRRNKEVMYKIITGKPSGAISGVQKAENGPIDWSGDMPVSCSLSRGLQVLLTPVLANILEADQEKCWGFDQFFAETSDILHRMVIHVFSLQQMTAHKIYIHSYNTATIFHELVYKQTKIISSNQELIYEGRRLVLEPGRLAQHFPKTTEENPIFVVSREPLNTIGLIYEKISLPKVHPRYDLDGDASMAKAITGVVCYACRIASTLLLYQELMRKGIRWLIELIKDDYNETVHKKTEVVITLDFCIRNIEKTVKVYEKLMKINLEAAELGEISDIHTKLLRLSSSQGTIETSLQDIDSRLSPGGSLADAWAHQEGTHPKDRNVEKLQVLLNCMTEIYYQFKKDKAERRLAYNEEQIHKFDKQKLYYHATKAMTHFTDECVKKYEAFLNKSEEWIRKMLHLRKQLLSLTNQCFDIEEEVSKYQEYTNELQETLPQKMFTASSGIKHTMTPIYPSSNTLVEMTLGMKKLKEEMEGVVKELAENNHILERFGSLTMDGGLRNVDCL
The experiment can be described thus: Inhibition of TBK1.

Experiment [2] is described as follows: Antiinflammatory activity in human synovial fibroblasts assessed as inhibition of IL-1-beta-stimulated IL8 production treated 1 hr before IL1-beta challenge measured after 18 hrs by ELISA. Type of experiment: functional. Summed up:
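Rheumatoid arthritis patient synovial fibroblasts seeded at 1.5 × 10^4 cells/well in DMEM + 15% FBS and left to attach overnight. Medium then changed to DMEM + 1% FBS. Cells pretreated 1 h with increasing compound concentrations (0.2% Me2SO final), then stimulated 18 h with 1 ng/mL IL-1β. Secreted IL-8 measured by ELISA against standard curves (4-parameter logistic). Cytotoxicity checked by Alamar Blue.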
(In general: An ELISA detects its analyte on a solid surface through an enzyme-linked reagent.)

Experiment [3] addresses T2, Inhibitor of nuclear factor kappa-B kinase subunit beta (Homo sapiens, UniProt O14920).
T2 sequence (O14920 whole entry): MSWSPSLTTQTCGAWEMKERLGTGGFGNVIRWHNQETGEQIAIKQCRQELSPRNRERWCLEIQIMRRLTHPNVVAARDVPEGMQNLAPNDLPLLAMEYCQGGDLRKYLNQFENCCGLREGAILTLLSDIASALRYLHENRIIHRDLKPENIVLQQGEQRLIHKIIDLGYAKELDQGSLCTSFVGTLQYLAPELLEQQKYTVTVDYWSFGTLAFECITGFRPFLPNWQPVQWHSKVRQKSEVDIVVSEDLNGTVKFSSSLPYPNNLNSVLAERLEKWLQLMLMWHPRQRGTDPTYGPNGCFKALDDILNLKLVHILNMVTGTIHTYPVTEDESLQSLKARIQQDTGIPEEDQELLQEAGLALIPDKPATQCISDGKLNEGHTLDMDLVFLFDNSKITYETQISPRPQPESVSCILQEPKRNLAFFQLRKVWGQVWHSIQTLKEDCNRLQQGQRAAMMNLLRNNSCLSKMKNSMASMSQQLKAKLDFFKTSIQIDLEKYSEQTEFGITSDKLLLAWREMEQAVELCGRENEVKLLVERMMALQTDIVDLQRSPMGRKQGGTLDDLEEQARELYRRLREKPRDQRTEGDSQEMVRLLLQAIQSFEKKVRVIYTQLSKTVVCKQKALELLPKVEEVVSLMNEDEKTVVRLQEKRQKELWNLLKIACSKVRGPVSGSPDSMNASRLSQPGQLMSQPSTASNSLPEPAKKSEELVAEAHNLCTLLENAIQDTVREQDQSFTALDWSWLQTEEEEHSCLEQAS
Kind of experiment: Inhibition of human recombinant IKK2-mediated transfer of [gamma33P]ATP to biotinylated IkappaBalpha after 30 mins by scintillation counting. Summed up: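 Recombinant human IKK-2 enzyme (46 nM/rxn, 200 ng/rxn). Substrate 5 µM biotinylated IκBα peptide (residues spanning Ser32/Ser36) with 1 µM ATP plus 0.1 µCi [γ-33P]ATP. Buffer 25 mM Hepes pH 7.6 with 1 mM DTT, 2 mM MgCl2, 2 mM MnCl2, 10 mM NaF. Incubated 30 min at 25 °C, stopped with AG1X8 resin in formate buffer pH 3. Supernatant ³³P read by scintillation counting.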

For experiment [4], the target named is T3, Inhibitor of nuclear factor kappa-B kinase subunit alpha (Homo sapiens, UniProt O15111).
T3 sequence (O15111 whole entry): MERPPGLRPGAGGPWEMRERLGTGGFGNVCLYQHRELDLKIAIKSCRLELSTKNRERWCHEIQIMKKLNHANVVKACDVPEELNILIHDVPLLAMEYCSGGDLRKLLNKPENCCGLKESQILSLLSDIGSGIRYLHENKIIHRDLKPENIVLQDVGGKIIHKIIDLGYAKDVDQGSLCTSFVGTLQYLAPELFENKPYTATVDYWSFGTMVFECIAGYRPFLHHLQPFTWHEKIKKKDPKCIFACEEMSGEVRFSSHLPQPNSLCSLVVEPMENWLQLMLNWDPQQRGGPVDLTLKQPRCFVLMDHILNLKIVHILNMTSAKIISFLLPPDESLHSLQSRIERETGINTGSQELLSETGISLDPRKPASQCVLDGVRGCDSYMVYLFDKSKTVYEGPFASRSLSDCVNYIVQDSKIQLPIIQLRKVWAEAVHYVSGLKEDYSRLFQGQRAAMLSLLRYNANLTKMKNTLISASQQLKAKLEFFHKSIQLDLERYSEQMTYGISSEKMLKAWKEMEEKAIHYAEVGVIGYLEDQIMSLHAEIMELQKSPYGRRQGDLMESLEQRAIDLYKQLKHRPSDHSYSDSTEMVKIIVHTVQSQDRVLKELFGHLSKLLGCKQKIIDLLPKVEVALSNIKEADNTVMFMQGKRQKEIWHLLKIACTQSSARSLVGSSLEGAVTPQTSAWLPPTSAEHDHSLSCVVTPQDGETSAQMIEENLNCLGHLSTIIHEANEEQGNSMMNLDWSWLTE
The experiment can be described thus: Inhibition of IKK1.

In experiment [5] the target is T4, Inhibitor of nuclear factor kappa-B kinase subunit epsilon (Homo sapiens) (UniProt Q14164).
T4 sequence (whole entry): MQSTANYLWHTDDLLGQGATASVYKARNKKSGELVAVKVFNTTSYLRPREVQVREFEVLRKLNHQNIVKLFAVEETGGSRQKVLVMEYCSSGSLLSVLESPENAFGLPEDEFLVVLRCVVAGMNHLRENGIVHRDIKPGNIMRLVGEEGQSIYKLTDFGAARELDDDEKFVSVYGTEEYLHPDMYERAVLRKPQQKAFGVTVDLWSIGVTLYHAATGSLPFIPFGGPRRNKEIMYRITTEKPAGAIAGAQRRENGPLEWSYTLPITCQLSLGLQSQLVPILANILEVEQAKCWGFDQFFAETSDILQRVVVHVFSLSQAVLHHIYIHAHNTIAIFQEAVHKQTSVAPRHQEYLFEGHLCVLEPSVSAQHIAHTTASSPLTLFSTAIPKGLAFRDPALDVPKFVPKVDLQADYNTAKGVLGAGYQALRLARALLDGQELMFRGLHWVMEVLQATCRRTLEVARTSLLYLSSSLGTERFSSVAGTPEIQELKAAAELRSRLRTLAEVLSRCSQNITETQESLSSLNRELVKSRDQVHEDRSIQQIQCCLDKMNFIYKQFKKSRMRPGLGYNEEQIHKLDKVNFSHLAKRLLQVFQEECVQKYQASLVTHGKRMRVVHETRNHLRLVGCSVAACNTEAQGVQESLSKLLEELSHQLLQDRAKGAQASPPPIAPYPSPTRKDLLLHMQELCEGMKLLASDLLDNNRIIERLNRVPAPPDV
The experiment can be described thus: Inhibition of IKKI.

The source made the active and inactive calls. The calls are words filed in the database; no cut-off is given here.

For `CN1CCN(c2cc(C(=O)Nc3ccc4c(c3)-c3c(c(C(N)=O)nn3-c3ccc(F)cc3)CC4)c(Cl)cn2)CC1`, the inhibition entry in experiment [1] and in experiment [5] was “inactive” throughout. The IC50 (usually the point on the concentration scale where inhibition reaches its midpoint) in experiment [2] was 940 nM; in experiment [3], 25 nM; in experiment [4], 14000 nM.
